Test results reported in ChEMBL document CHEMBL1938308, “Discovery of potent, selective and orally bioavailable triaryl-sulfonamide based PTP1B inhibitors” (Bioorg Med Chem Lett, 2012).
Values belong to the molecule of their own block, whether it stands above or below them. Calls of active or inactive are those of the source. The calls are words filed in the database; no cut-off is given here.

Columns and labels:
[1] = biological target: T1, Tyrosine-protein phosphatase non-receptor type 1 (Homo sapiens, UniProt P18031); experiment: Inhibition of PTP1B assessed as para-nitrophenyl phosphate catalyzed hydrolysis of para-nitrophenol by p-NPP assay
T1 sequence (P18031 whole entry): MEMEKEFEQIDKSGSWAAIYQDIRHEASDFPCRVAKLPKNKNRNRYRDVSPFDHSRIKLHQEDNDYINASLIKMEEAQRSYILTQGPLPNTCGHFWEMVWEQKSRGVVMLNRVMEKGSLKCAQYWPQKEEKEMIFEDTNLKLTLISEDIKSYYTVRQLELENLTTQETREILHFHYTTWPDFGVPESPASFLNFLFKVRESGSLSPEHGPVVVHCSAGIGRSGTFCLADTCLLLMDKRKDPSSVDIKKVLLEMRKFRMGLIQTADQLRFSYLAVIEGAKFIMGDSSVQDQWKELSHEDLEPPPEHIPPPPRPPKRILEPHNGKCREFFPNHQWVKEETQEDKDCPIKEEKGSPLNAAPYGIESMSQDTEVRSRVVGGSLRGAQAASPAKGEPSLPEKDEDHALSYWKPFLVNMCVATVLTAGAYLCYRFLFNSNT
Procedure, shortened: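 Enzymatic pNPP assay: initial rate of PTP1B-catalyzed pNPP hydrolysis read at 405 nm. IC50 determined at a fixed pNPP concentration of 1 mM. n = 3, mean ± SD.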

[2] = biological target: T2, Tyrosine-protein phosphatase non-receptor type 2 (Homo sapiens, UniProt P17706); experiment: Inhibition of TCPTP
T2 sequence (P17706 whole entry): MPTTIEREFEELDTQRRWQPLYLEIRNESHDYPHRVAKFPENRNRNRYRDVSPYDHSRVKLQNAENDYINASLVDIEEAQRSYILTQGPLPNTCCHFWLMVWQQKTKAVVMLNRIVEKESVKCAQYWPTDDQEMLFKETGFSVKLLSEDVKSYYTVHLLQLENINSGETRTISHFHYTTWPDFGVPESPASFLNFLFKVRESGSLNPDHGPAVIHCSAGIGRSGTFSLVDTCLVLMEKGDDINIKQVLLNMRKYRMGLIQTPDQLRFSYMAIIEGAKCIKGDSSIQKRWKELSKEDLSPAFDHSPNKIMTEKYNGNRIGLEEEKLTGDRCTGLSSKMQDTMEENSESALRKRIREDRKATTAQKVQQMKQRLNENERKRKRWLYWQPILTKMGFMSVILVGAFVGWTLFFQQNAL

[3] = Selectivity ratio of IC50 for CD45 to IC50 for PTP1B
[4] = Selectivity ratio of IC50 for LAR to IC50 for PTP1B
[5] = Selectivity ratio of IC50 for SHP1 to IC50 for PTP1B
[6] = Selectivity ratio of IC50 for SHP2 to IC50 for PTP1B
[7] = Selectivity ratio of IC50 for PTPalpha to IC50 for PTP1B
[8] = Selectivity ratio of IC50 for TCPTP to IC50 for PTP1B
Mus musculus = experiment: Antidiabetic activity in fasted C57BL/6J mouse assessed as reduction in serum AUC glucose level at 20 mg/kg, po after 240 mins by intraperitoneal glucose tolerance test relative to control; assay type: functional
Procedure, shortened: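 Overnight-fasted male C57BL/6J mice dosed orally at 20 mg/kg 0.5 h before an intraperitoneal glucose load of 1.5 g/kg. Blood taken at 0, 30, 60, 120 and 240 min, and serum glucose measured promptly by GOD-POD method in duplicate. AUC 0–240 min compared with vehicle control. Two-way ANOVA with Bonferroni post test, mean ± SEM.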

[9] = Tmax in fasted C57BL/6J mouse at 20 mg/kg, po; assay type: ADME, organism-based; set-up: dose 20 mg/kg, route oral; conditions: in vivo
Procedure, shortened: (§1)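 Male C57BL/6J mice (n = 6), fasted overnight, single 20 mg/kg dose by body weight, given po or iv. Plasma separated at 4 °C, stored at −70 °C, then quantified by LC–MS/MS. %F taken from po AUC relative to iv AUC. Mean ± SD.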

[10] = Cmax in fasted C57BL/6J mouse at 20 mg/kg, po; assay type: ADME, organism-based; set-up: dose 20 mg/kg, route oral; conditions: in vivo; procedure, shortened: as §1
[11] = Half life in fasted C57BL/6J mouse at 20 mg/kg, po; assay type: ADME, organism-based; set-up: dose 20 mg/kg, route oral; conditions: in vivo; procedure, shortened: as §1
[12] = AUC (0 to infinity) in fasted C57BL/6J mouse at 20 mg/kg, po; assay type: ADME, organism-based; set-up: time infinity, dose 20 mg/kg, route oral; conditions: plasma; procedure, shortened: as §1
[13] = Oral bioavailability in fasted C57BL/6J mouse at 20 mg/kg; assay type: ADME, organism-based; conditions: in vivo; procedure, shortened: as §1
[14] = AUC in fasted C57BL/6J mouse at 20 mg/kg, iv; assay type: ADME, organism-based; set-up: dose 20 mg/kg, route intravenous; conditions: plasma; procedure, shortened: as §1

IC50 [1]: 39 nM
Compound: NS(=O)(=O)C(F)(F)c1cc2cc(CN(Cc3ccc(-c4csnn4)cc3)S(=O)(=O)c3ccc(OCC(=O)O)cc3)ccc2cc1Br

IC50 [1]: 18 nM
Compound: O=C(O)COc1ccc(S(=O)(=O)N(Cc2ccc(-c3csnn3)cc2)Cc2ccc3cc(Br)c(C(F)(F)P(=O)(O)O)cc3n2)cc1

IC50 [1]: 141 nM
Compound: O=C(O)COc1ccc(S(=O)(=O)N(Cc2ccc(-c3csnn3)cc2)Cc2ccc(F)c(C(F)(F)P(=O)(O)O)c2)cc1

IC50 [1]: 9 nM
IC50 [2]: 870 nM
Ratio IC50 [3]: > 5000
Ratio IC50 [4]: > 5000
Ratio IC50 [5]: > 5000
Ratio IC50 [6]: > 5000
Ratio IC50 [7]: > 5000
Ratio IC50 [8]: 96
Tmax [9]: 18.6 min
Cmax [10]: 6300 ng/mL
half-life [11]: 418 min
AUC(0-inf) [12]: 8910 ng·h/mL
bioavailability [13]: 6.51%
AUC [14]: 137000 ng·h/mL
Compound: O=C(O)COc1ccc(S(=O)(=O)N(Cc2ccc(-c3csnn3)cc2)Cc2ccc3cc(F)c(C(F)(F)P(=O)(O)O)cc3c2)cc1
Activity (Mus musculus): 52.8 mg/dL

IC50 [1]: 470 nM
Compound: Cc1cc(CN(Cc2ccc(-c3csnn3)cc2)S(=O)(=O)c2ccc(OCC(=O)O)cc2)ccc1C1CC(=O)NS1(=O)=O (stereo not given)

IC50 [1]: 480 nM
Compound: O=C(O)COc1ccc(S(=O)(=O)N(Cc2ccc(-c3csnn3)cc2)Cc2ccc(C3CC(=O)NS3(=O)=O)c(Br)c2)cc1 (stereo not given)

Ratio IC50 [8]: 116
Compound: O=C(c1ccccc1)C(Cc1ccc2cc(Br)c(C(F)(F)P(=O)(O)O)cc2c1)(Cc1ccc2cc(Br)c(C(F)(F)P(=O)(O)O)cc2c1)n1nnc2ccccc21

IC50 [1]: 50 nM
IC50 [2]: 750 nM
Ratio IC50 [3]: > 5000
Ratio IC50 [4]: > 5000
Ratio IC50 [5]: > 5000
Ratio IC50 [6]: > 5000
Ratio IC50 [7]: > 5000
Ratio IC50 [8]: 15
Compound: O=C(O)COc1ccc(S(=O)(=O)N(Cc2ccc(-c3csnn3)cc2)Cc2ccc(C(F)(F)P(=O)(O)O)c(Br)c2)cc1

IC50 [1]: 47 nM
Compound: NS(=O)(=O)C(F)(F)c1ccc(CN(Cc2ccc(-c3csnn3)cc2)S(=O)(=O)c2ccc(OCC(=O)O)cc2)cc1Br

IC50 [1]: 41 nM
Compound: NS(=O)(=O)C(F)(F)c1cc2nc(CN(Cc3ccc(-c4csnn4)cc3)S(=O)(=O)c3ccc(OCC(=O)O)cc3)ccc2cc1Br

Continued, molecule first:

Compound: NS(=O)(=O)C(F)(F)c1cc2cc(CN(Cc3ccc(-c4csnn4)cc3)S(=O)(=O)c3ccc(OCC(=O)O)cc3)ccc2cc1F
IC50 [1]: 35 nM

Compound: O=C(O)COc1ccc(S(=O)(=O)N(Cc2ccc(-c3csnn3)cc2)Cc2ccc(C3CC(=O)NS3(=O)=O)c(F)c2)cc1 (stereo not given)
IC50 [1]: 460 nM

Compound: NS(=O)(=O)C(F)(F)c1cc2nc(CN(Cc3ccc(-c4csnn4)cc3)S(=O)(=O)c3ccc(OCC(=O)O)cc3)ccc2cc1F
IC50 [1]: 38 nM

Compound: O=C(O)COc1ccc(S(=O)(=O)N(Cc2ccc(-c3csnn3)cc2)Cc2ccc(C(F)(F)P(=O)(O)O)cc2)cc1
Ratio IC50 [8]: 7
Activity (Mus musculus): inactive

Compound: O=C(O)COc1ccc(S(=O)(=O)N(Cc2ccc(-c3csnn3)cc2)Cc2ccc3cc(F)c(C(F)(F)P(=O)(O)O)cc3n2)cc1
IC50 [1]: 11 nM
IC50 [2]: 990 nM
Ratio IC50 [3]: > 5000
Ratio IC50 [4]: > 5000
Ratio IC50 [5]: > 5000
Ratio IC50 [6]: > 5000
Ratio IC50 [7]: > 5000
Ratio IC50 [8]: 90
Activity (Mus musculus): 19.18 mg/dL
Tmax [9]: 41.4 min
Cmax [10]: 960 ng/mL
half-life [11]: 59.4 min
AUC(0-inf) [12]: 1320 ng·h/mL
bioavailability [13]: 0.9%
AUC [14]: 147000 ng·h/mL

Compound: NS(=O)(=O)C(F)(F)c1ccc(CN(Cc2ccc(-c3csnn3)cc2)S(=O)(=O)c2ccc(OCC(=O)O)cc2)cc1F
IC50 [1]: 31 nM
IC50 [2]: 620 nM
Ratio IC50 [3]: > 5000
Ratio IC50 [4]: > 5000
Ratio IC50 [5]: > 5000
Ratio IC50 [6]: > 5000
Ratio IC50 [7]: > 5000
Ratio IC50 [8]: 20

Compound: O=C(O)COc1ccc(S(=O)(=O)N(Cc2ccc(-c3csnn3)cc2)Cc2ccc3cc(Br)c(C(F)(F)P(=O)(O)O)cc3c2)cc1
IC50 [1]: 17 nM

Compound: O=C(O)COc1ccc(S(=O)(=O)N(Cc2ccc(-c3csnn3)cc2)Cc2ccc(Br)c(C(F)(F)P(=O)(O)O)c2)cc1
IC50 [1]: 288 nM

Compound: O=C(O)COc1ccc(S(=O)(=O)N(Cc2ccc(-c3csnn3)cc2)Cc2ccc(C3CC(=O)NS3(=O)=O)cc2)cc1 (stereo not given)
IC50 [1]: 500 nM

Compound: O=C(O)COc1ccc(S(=O)(=O)N(Cc2ccc(-c3csnn3)cc2)Cc2ccc(C(F)(F)P(=O)(O)O)c(F)c2)cc1
IC50 [1]: 35 nM
IC50 [2]: 870 nM
Ratio IC50 [3]: > 5000
Ratio IC50 [4]: > 5000
Ratio IC50 [5]: > 5000
Ratio IC50 [6]: > 5000
Ratio IC50 [7]: > 5000
Ratio IC50 [8]: 24
